≈ marks a conversion by molar mass, not a printed value.
What was measured:
[1] = tested on: Enterococcus faecalis; assay: Antibacterial activity against Enterococcus faecalis by CLSI broth microdilution method; format: functional
[2] = tested on: Staphylococcus aureus; assay: Antibacterial activity against Methicillin-resistant Staphylococcus aureus assessed as inhibition of bacterial growth at <= 0.008 ug/ml by CLSI broth microdilution method; format: functional
Outline: (§1)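 Recent clinical isolates from skin/soft tissue, bloodstream and respiratory specimens. Tested by broth microdilution per CLSI M7-A7 and M100-S18, with the appropriate quality controls. The thymidine content of the test medium was assessed to rule out artifactual inhibition.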

[3] = tested on: Enterococcus faecium; assay: Antibacterial activity against Enterococcus faecium assessed as inhibition of bacterial growth at 0.015 ug/ml by CLSI broth microdilution method; format: functional
Outline: (§2)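 Clinical isolates from skin/soft tissue, bloodstream and respiratory specimens were tested by broth microdilution per CLSI M7-A7 and M100-S18, with quality controls. Values are the number of isolates inhibited at each concentration, or MIC / percent susceptible. Highest concentration tested was 8 µg/ml for iclaprim and trimethoprim-sulfamethoxazole, and 64 µg/ml for trimethoprim.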

[4] = tested on: Staphylococcus aureus; assay: Antibacterial activity against Methicillin-resistant Staphylococcus aureus assessed as inhibition of bacterial growth at 0.015 ug/ml by CLSI broth microdilution method; format: functional; outline: as §1
[5] = tested on: Staphylococcus aureus; assay: Antibacterial activity against Methicillin-sensitive Staphylococcus aureus assessed as inhibition of bacterial growth at 0.015 ug/ml by CLSI broth microdilution method; format: functional
[6] = tested on: Streptococcus sp. 'group B'; assay: Antibacterial activity against Beta-hemolytic Streptococcus group B assessed as inhibition of bacterial growth at <= 0.008 ug/ml by CLSI broth microdilution method; format: functional; outline: as §2
[7] = tested on: Staphylococcus aureus; assay: Antibacterial activity against Methicillin-sensitive Staphylococcus aureus assessed as inhibition of bacterial growth at […] by CLSI broth microdilution method; format: functional; set-up: Activity: scale not given: the % may be the effect or the level left; on INH: tested at 0.25 µg/mL
[8] = tested on: Streptococcus sp. 'group A'; assay: Antibacterial activity against Beta-hemolytic Streptococcus group A assessed as inhibition of bacterial growth at 2 ug/ml by CLSI broth microdilution method; format: functional; outline: as §2
[9] = tested on: Streptococcus sp. 'group B'; assay: Antibacterial activity against Beta-hemolytic Streptococcus group B assessed as inhibition of bacterial growth at 2 ug/ml by CLSI broth microdilution method; format: functional; outline: as §2
[10] = tested on: Staphylococcus aureus; assay: Antibacterial activity against Methicillin-resistant Staphylococcus aureus by CLSI broth microdilution method; format: functional
[11] = tested on: Streptococcus sp. 'group B'; assay: Antibacterial activity against Beta-hemolytic Streptococcus group B assessed as inhibition of bacterial growth at 0.06 ug/ml by CLSI broth microdilution method; format: functional; outline: as §2
[12] = tested on: Enterococcus faecium; assay: Antibacterial activity against Enterococcus faecium assessed as inhibition of bacterial growth at <= 0.008 ug/ml by CLSI broth microdilution method; format: functional
[13] = tested on: Streptococcus sp. 'group A'; assay: Antibacterial activity against Beta-hemolytic Streptococcus group A assessed as inhibition of bacterial growth at 0.5 ug/ml by CLSI broth microdilution method; format: functional; outline: as §2
[14] = tested on: Staphylococcus aureus; assay: Antibacterial activity against Methicillin-sensitive Staphylococcus aureus assessed as inhibition of bacterial growth at 1 ug/ml by CLSI broth microdilution method; format: functional
[15] = tested on: Streptococcus sp. 'group A'; assay: Antibacterial activity against Beta-hemolytic Streptococcus group A assessed as inhibition of bacterial growth at 0.06 ug/ml by CLSI broth microdilution method; format: functional; outline: as §2
[16] = tested on: Enterococcus faecium; assay: Antibacterial activity against Enterococcus faecium assessed as inhibition of bacterial growth at 8 ug/ml by CLSI broth microdilution method; format: functional
[17] = tested on: Staphylococcus aureus; assay: Antibacterial activity against Methicillin-resistant Staphylococcus aureus assessed as inhibition of bacterial growth at 2 ug/ml by CLSI broth microdilution method; format: functional; outline: as §1
[18] = tested on: Streptococcus sp. 'group A'; assay: Antibacterial activity against Beta-hemolytic Streptococcus group A assessed as inhibition of bacterial growth at <= 0.008 ug/ml by CLSI broth microdilution method; format: functional; outline: as §2
[19] = tested on: Staphylococcus aureus; assay: Antibacterial activity against Methicillin-sensitive Staphylococcus aureus assessed as inhibition of bacterial growth at 8 ug/ml by CLSI broth microdilution method; format: functional; outline: as §1
[20] = tested on: Streptococcus sp. 'group B'; assay: Antibacterial activity against Beta-hemolytic Streptococcus group B assessed as inhibition of bacterial growth at 8 ug/ml by CLSI broth microdilution method; format: functional; outline: as §2
[21] = tested on: Enterococcus faecium; assay: Antibacterial activity against Enterococcus faecium assessed as inhibition of bacterial growth at […] by CLSI broth microdilution method; format: functional; further: tested at 0.25 µg/mL
[22] = tested on: Streptococcus sp. 'group A'; assay: Antibacterial activity against Beta-hemolytic Streptococcus group A assessed as inhibition of bacterial growth at 0.015 ug/ml by CLSI broth microdilution method; format: functional; outline: as §2
[23] = tested on: Streptococcus sp. 'group B'; assay: Antibacterial activity against Beta-hemolytic Streptococcus group B assessed as inhibition of bacterial growth at 0.015 ug/ml by CLSI broth microdilution method; format: functional; outline: as §2
[24] = tested on: Staphylococcus aureus; assay: Antibacterial activity against Methicillin-resistant Staphylococcus aureus assessed as inhibition of bacterial growth at 1 ug/ml by CLSI broth microdilution method; format: functional; outline: as §1
[25] = tested on: Staphylococcus aureus; assay: Antibacterial activity against Methicillin-resistant Staphylococcus aureus assessed as inhibition of bacterial growth at 0.5 ug/ml by CLSI broth microdilution method; format: functional; outline: as §1
[26] = tested on: Staphylococcus aureus; assay: Antibacterial activity against Methicillin-sensitive Staphylococcus aureus assessed as susceptible isolates by CLSI broth microdilution method; format: functional
[27] = tested on: Staphylococcus aureus; assay: microbe, parasite or virus in culture; conditions: read-out: INH
[28] = tested on: Streptococcus sp. 'group A'; assay: microbe, parasite or virus in culture; conditions: read-out: INH
[29] = tested on: Staphylococcus aureus; assay: microbe, parasite or virus in culture; conditions: read-out: INH; remark: listed apart in the source
[30] = tested on: Staphylococcus aureus; assay: Antibacterial activity against Methicillin-resistant Staphylococcus aureus assessed as resistant isolates by CLSI broth microdilution method; format: functional
[31] = tested on: Staphylococcus aureus; assay: microbe, parasite or virus in culture; conditions: read-out: INH; remark: listed apart in the source
[32] = tested on: Staphylococcus aureus; assay: microbe, parasite or virus in culture; conditions: read-out: INH; remark: listed apart in the source
[33] = tested on: Staphylococcus aureus; assay: Antibacterial activity against Methicillin-sensitive Staphylococcus aureus assessed as resistant isolates by CLSI broth microdilution method; format: functional
[34] = tested on: Enterococcus faecalis; assay: microbe, parasite or virus in culture; conditions: read-out: INH
[35] = tested on: Enterococcus faecalis; assay: microbe, parasite or virus in culture; conditions: read-out: INH; remark: listed apart in the source
[36] = tested on: Enterococcus faecium; assay: microbe, parasite or virus in culture; conditions: read-out: INH
[37] = tested on: Enterococcus faecium; assay: microbe, parasite or virus in culture; conditions: read-out: INH; remark: listed apart in the source
[38] = tested on: Enterococcus faecium; assay: microbe, parasite or virus in culture; conditions: read-out: INH; remark: listed apart in the source
[39] = tested on: Streptococcus sp. 'group B'; assay: microbe, parasite or virus in culture; conditions: read-out: INH
[40] = tested on: Enterococcus faecalis; assay: microbe, parasite or virus in culture; conditions: read-out: INH; remark: listed apart in the source
[41] = tested on: Staphylococcus aureus; assay: microbe, parasite or virus in culture; conditions: read-out: INH; remark: listed apart in the source
[42] = tested on: Streptococcus sp. 'group A'; assay: microbe, parasite or virus in culture; conditions: read-out: INH; remark: listed apart in the source
[43] = tested on: Streptococcus sp. 'group A'; assay: microbe, parasite or virus in culture; conditions: read-out: INH; remark: listed apart in the source

Compound	MIC50 [1] [µg/mL]	MIC90 [1] [µg/mL]	inhibition at 2 µg/mL [8] [%]	inhibition at 2 µg/mL [9] [%]	MIC50 [10] [µg/mL]	MIC90 [10] [µg/mL]	inhibition at 0.06 µg/mL [11] [%]	inhibition at 0.5 µg/mL [13] [%]	inhibition at 1 µg/mL [14] [%]	inhibition at 0.06 µg/mL [15] [%]	inhibition at 8 µg/mL [16] [%]	inhibition at 2 µg/mL [17] [%]	inhibition at 8 µg/mL [19] [%]	inhibition at 8 µg/mL [20] [%]	inhibition at […] [21] [%]	inhibition at 1 µg/mL [24] [%]	inhibition at 0.5 µg/mL [25] [%]	also measured
COc1cc(Cc2cnc(N)nc2N)c2c(c1OC)OC(C1CC1)C=C2 (stereo not drawn)	0.015 (≈ 0.0423 µM)	4 (≈ 11.3 µM)	100	100	0.06 (≈ 0.169 µM)	0.12 (≈ 0.339 µM)	5.4	100	98.7	99.3	75.6	94.6	100	100	38.3	93.8	92.9	inhibition (INH) [2]: 0.1%; inhibition at 0.015 µg/mL [3]: 36.3%; inhibition at 0.015 µg/mL [4]: 0.4%; inhibition at 0.015 µg/mL [5]: 0.3%; inhibition (INH) [6]: 0%; inhibition at […] ([7]; Staphylococcus aureus): 98.5%; inhibition (INH) [12]: 33.7%; inhibition (INH) [18]: 30.5%; inhibition at 0.015 µg/mL [22]: 77.6%; inhibition at 0.015 µg/mL [23]: 0.5%
COc1cc(Cc2cnc(N)nc2N)cc(OC)c1OC [TRIMETHOPRIM]	0.25 (≈ 0.861 µM)	> 64	100	89.2	1 (≈ 3.44 µM)	2 (≈ 6.89 µM)	0	98.5	90.2	8.6	41.6	92.1	98.7	100	37.3	88.5	47.7	Activity [26]: 98.7%; inhibition at 32 µg/mL [27]: 94.1%; inhibition at 32 µg/mL [28]: 100%; inhibition at 64 µg/mL [29]: 98.7%; Activity [30]: 7.1%; inhibition at 32 µg/mL [31]: 98.7%; Activity [7]: 2.4%; inhibition at 16 µg/mL [32]: 98.7%; Activity [33]: 1.3%; inhibition at 32 µg/mL [34]: 71%; inhibition at 16 µg/mL [35]: 70.6%; inhibition at 16 µg/mL [36]: 47.2%; inhibition at 64 µg/mL [37]: 60.7%; inhibition at 32 µg/mL [38]: 55.1%; inhibition at 64 µg/mL [39]: 100%; inhibition at 64 µg/mL [40]: 72.9%; inhibition at 64 µg/mL [41]: 94.6%; inhibition at 16 µg/mL [42]: 100%; inhibition at 64 µg/mL [43]: 100%
